Laboratory results reported in ChEMBL document CHEMBL5030522, “A Convenient Chemoenzymatic Preparation of Chimeric Macrocyclic Peptide Antibiotics with Potent Activity against Gram-Negative Pathogens” (2021).
Values after ≈ are worked out from the molar mass of the structure shown. Numbered stars: 1 amine (or outer) side, 2 acyl side, 3 side chain; on linkers, the order of the positions; unused ones are H or OH. Bridge positions count the residues as written; N and C are the ends. Square brackets hold non-standard residues; d marks the D form. Peptide text beside a SMILES is read from it. I, II: the chains in the order shown. X1 = NC(=O)[C@H](Cc1cn(CCOCCOCCOCCC(=O)[*:2])nn1)N[*:1]; X3 = NC(=O)[C@H](Cc1cn(CCCCC(=O)[*:2])nn1)N[*:1]; X2 = NC(=O)[C@H](Cc1cn(CC(=O)[*:2])nn1)N[*:1]; Tle = CC(C)(C)[C@H](N)C(=O)O; dDab = NCC[C@@H](N)C(=O)O; hSer = N[C@@H](CCO)C(=O)O; Dab = NCC[C@H](N)C(=O)O

Tests used:
Assay type in all cases: functional
Pseudomonas aeruginosa [1] = assay: Antibacterial activity against Pseudomonas aeruginosa producing NDM1 assessed as inhibition of bacterial growth after 16 hrs by broth microdilution method
Summary of the method: (§1)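 CLSI broth microdilution. Strains grown from glycerol stocks on blood agar 16 h at 37 °C; colonies used to inoculate CAMHB containing 10 mg L–1 Mg2+ and 25 mg L–1 Ca2+. Peptides dissolved in CAMHB with 0.002% (v/v) final polysorbate-80, serially diluted in polypropylene plates; inoculum 5 × 10^5 CFU mL–1. Sealed, 16 h at 37 °C, growth scored visually. MIC in μg/mL; three or more measurements on multiple days.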

Escherichia coli [2] = assay: Antibacterial activity against Escherichia coli producing MCR1 assessed as inhibition of bacterial growth after 16 hrs by broth microdilution method
Summary of the method: (§2)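 MIC per CLSI broth microdilution. Strains streaked from glycerol stocks on blood agar, 16 h at 37 °C. Single colonies inoculated into cation-adjusted Mueller-Hinton broth (10 mg L–1 Mg2+, 25 mg L–1 Ca2+). Peptides serially diluted in this broth with 0.002% (v/v) final polysorbate-80 in polypropylene plates. Inoculum 5 × 10^5 CFU mL–1. Plates sealed, 16 h at 37 °C, growth scored visually. MIC in μg/mL, triplicates on two separate days.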

Escherichia coli [3] = assay: Antibacterial activity against Escherichia coli producing NDM1 assessed as inhibition of bacterial growth after 16 hrs by broth microdilution method; summary of the method: as §1
Escherichia coli [4] = assay: Antibacterial activity against Escherichia coli producing MCR3 assessed as inhibition of bacterial growth after 16 hrs by broth microdilution method; summary of the method: as §2
Acinetobacter baumannii [5] = assay: Antibacterial activity against Acinetobacter baumannii ATCC 9955 assessed as inhibition of bacterial growth after 16 hrs by broth microdilution method; summary of the method: as §2
Acinetobacter baumannii [6] = assay: Antibacterial activity against Acinetobacter baumannii NRZ 00687 producing NDM2 assessed as inhibition of bacterial growth after 16 hrs by broth microdilution method; summary of the method: as §2
Klebsiella pneumoniae [7] = assay: Antibacterial activity against Klebsiella pneumoniae producing NDM1 assessed as inhibition of bacterial growth after 16 hrs by broth microdilution method; summary of the method: as §2
Acinetobacter baumannii [8] = assay: Antibacterial activity against multidrug-resistant Acinetobacter baumannii assessed as inhibition of bacterial growth after 16 hrs by broth microdilution method; summary of the method: as §1
Escherichia coli [9] = assay: Antibacterial activity against Escherichia coli producing MCR2 assessed as inhibition of bacterial growth after 16 hrs by broth microdilution method; summary of the method: as §2
Acinetobacter baumannii [10] = assay: Antibacterial activity against Acinetobacter baumannii ATCC 17978 assessed as inhibition of bacterial growth after 16 hrs by broth microdilution method; summary of the method: as §2
Pseudomonas aeruginosa [11] = assay: Antibacterial activity against Pseudomonas aeruginosa NRZ 08418 producing NDM1 assessed as inhibition of bacterial growth after 16 hrs by broth microdilution method; summary of the method: as §2
Pseudomonas aeruginosa [12] = assay: Antibacterial activity against Pseudomonas aeruginosa M-120 assessed as inhibition of bacterial growth after 16 hrs by broth microdilution method; summary of the method: as §2
Klebsiella pneumoniae [13] = assay: Antibacterial activity against Klebsiella pneumoniae ATCC 11228 assessed as inhibition of bacterial growth after 16 hrs by broth microdilution method; summary of the method: as §2
Escherichia coli [14] = assay: Antibacterial activity against Escherichia coli ATCC 35218 assessed as inhibition of bacterial growth after 16 hrs by broth microdilution method; summary of the method: as §2
Staphylococcus aureus = assay: Antibacterial activity against methicillin resistant Staphylococcus aureus USA300 by measuring MIC after 16 hrs by broth microdilution method; summary of the method: as §1
Pseudomonas aeruginosa [15] = assay: Antibacterial activity against Pseudomonas aeruginosa ATCC 27853 assessed as inhibition of bacterial growth after 16 hrs by broth microdilution method; summary of the method: as §2

| Compound | MIC (Pseudomonas aeruginosa [1]) | MIC (Escherichia coli [2]) | MIC (Escherichia coli [3]) | MIC (Escherichia coli [4]) | MIC (Acinetobacter baumannii [5]) | MIC (Acinetobacter baumannii [6]) | MIC (Klebsiella pneumoniae [7]) | MIC (Acinetobacter baumannii [8]) | MIC (Escherichia coli [9]) | MIC (Acinetobacter baumannii [10]) | MIC (Pseudomonas aeruginosa [11]) | MIC (Pseudomonas aeruginosa [12]) | MIC (Klebsiella pneumoniae [13]) | MIC (Escherichia coli [14]) | MIC (Staphylococcus aureus) | MIC (Pseudomonas aeruginosa [15]) |
| --- | --- | --- | --- | --- | --- | --- | --- | --- | --- | --- | --- | --- | --- | --- | --- | --- |
| CC[C@H](C)CCCCC(=O)N[C@@H](CCN)C(=O)N[C@H](C(=O)N[C@@H](CCN)C(=O)N[C@H]1CCNC(=O)[C@H]([C@@H](C)O)NC(=O)[C@H](CCN)NC(=O)[C@H](CCN)NC(=O)[C@H](CC(C)C)NC(=O)[C@@H](CC(C)C)NC(=O)[C@H](CCN)NC1=O)[C@@H](C)O | 0.4 µg/mL (≈ 0.342 µM) | 3.2 µg/mL (≈ 2.74 µM) | 0.1 µg/mL (≈ 0.0855 µM) | 3.2 µg/mL (≈ 2.74 µM) | 0.4 µg/mL (≈ 0.342 µM) | 0.2 µg/mL (≈ 0.171 µM) | 1.6 µg/mL (≈ 1.37 µM) | 0.4 µg/mL (≈ 0.342 µM) | > 6.4 µg/mL | 0.4 µg/mL (≈ 0.342 µM) | 0.8 µg/mL (≈ 0.684 µM) | 0.8 µg/mL (≈ 0.684 µM) | 0.1 µg/mL (≈ 0.0855 µM) | 0.1 µg/mL (≈ 0.0855 µM) | > 6.4 µg/mL | 1.6 µg/mL (≈ 1.37 µM) |
| CC(C)C[C@@H]1NC(=O)[C@@H](CC(C)C)NC(=O)[C@H](CCN)NC(=O)[C@@H](NC(=O)[C@H](CCN)NC(=O)[C@@H](NC(=O)CCOCCOCCOCCn2cc(C[C@H](NC(=O)CC[C@@H]3NC(=O)[C@H](CCN)NC(=O)[C@H](Cc4ccc(O)cc4)NC(=O)[C@H]([C@@H](C)O)NC(=O)[C@H](C(C)C)NC(=O)[C@@H]4CCCN4C(=O)[C@@H](C)NC(=O)[C@H](CO)NC(=O)[C@H](C)NC(=O)[C@H](C(C)(C)C)NC(=O)[C@H](CCO)NC(=O)[C@H](Cc4c[nH]c5ccccc45)NC(=O)[C@H](CCO)NC(=O)[C@@H](CCN)NC3=O)C(N)=O)nn2)[C@@H](C)O)CCNC(=O)[C@H]([C@@H](C)O)NC(=O)[C@H](CCN)NC(=O)[C@H](CCN)NC1=O (I: cyclo([dDab][hSer]W[hSer][Tle]AS[dA]PVTY[Dab]E) / II: T[Dab][Dab][Dab][dL]L[Dab][Dab]T; linker I:14-II:N via X1; lactam II:3-II:C) | 4 µg/mL (≈ 1.44 µM) | 16 µg/mL (≈ 5.77 µM) |  |  | 8 µg/mL (≈ 2.88 µM) | 2 µg/mL (≈ 0.721 µM) |  | 4 µg/mL (≈ 1.44 µM) | 16 µg/mL (≈ 5.77 µM) |  |  | 8 µg/mL (≈ 2.88 µM) | 8 µg/mL (≈ 2.88 µM) | 2 µg/mL (≈ 0.721 µM) | > 64 µg/mL | 4 µg/mL (≈ 1.44 µM) |
| CC(C)C[C@@H]1NC(=O)[C@@H](CC(C)C)NC(=O)[C@H](CCN)NC(=O)[C@@H](NC(=O)[C@H](CCN)NC(=O)[C@@H](NC(=O)Cn2cc(C[C@H](NC(=O)CC[C@@H]3NC(=O)[C@H](CCN)NC(=O)[C@H](Cc4ccc(O)cc4)NC(=O)[C@H]([C@@H](C)O)NC(=O)[C@H](C(C)C)NC(=O)[C@@H]4CCCN4C(=O)[C@@H](C)NC(=O)[C@H](CO)NC(=O)[C@H](C)NC(=O)[C@H](C(C)(C)C)NC(=O)[C@H](CCO)NC(=O)[C@H](Cc4c[nH]c5ccccc45)NC(=O)[C@H](CCO)NC(=O)[C@@H](CCN)NC3=O)C(N)=O)nn2)[C@@H](C)O)CCNC(=O)[C@H]([C@@H](C)O)NC(=O)[C@H](CCN)NC(=O)[C@H](CCN)NC1=O (I: cyclo([dDab][hSer]W[hSer][Tle]AS[dA]PVTY[Dab]E) / II: T[Dab][Dab][Dab][dL]L[Dab][Dab]T; linker I:14-II:N via X2; lactam II:3-II:C) | 2 µg/mL (≈ 0.761 µM) | 2 µg/mL (≈ 0.761 µM) |  |  | 2 µg/mL (≈ 0.761 µM) | 0.5 µg/mL (≈ 0.19 µM) | 2 µg/mL (≈ 0.761 µM) | 1 µg/mL (≈ 0.381 µM) | 2 µg/mL (≈ 0.761 µM) |  |  | 4 µg/mL (≈ 1.52 µM) |  | 0.5 µg/mL (≈ 0.19 µM) | > 6.4 µg/mL | 1 µg/mL (≈ 0.381 µM) |
| CC(C)C[C@@H]1NC(=O)[C@@H](CC(C)C)NC(=O)[C@H](CCN)NC(=O)[C@@H](NC(=O)[C@H](CCN)NC(=O)[C@@H](NC(=O)CCCCn2cc(C[C@H](NC(=O)CC[C@@H]3NC(=O)[C@H](CCN)NC(=O)[C@H](Cc4ccc(O)cc4)NC(=O)[C@H]([C@@H](C)O)NC(=O)[C@H](C(C)C)NC(=O)[C@@H]4CCCN4C(=O)[C@@H](C)NC(=O)[C@H](CO)NC(=O)[C@H](C)NC(=O)[C@H](C(C)(C)C)NC(=O)[C@H](CCO)NC(=O)[C@H](Cc4c[nH]c5ccccc45)NC(=O)[C@H](CCO)NC(=O)[C@@H](CCN)NC3=O)C(N)=O)nn2)[C@@H](C)O)CCNC(=O)[C@H]([C@@H](C)O)NC(=O)[C@H](CCN)NC(=O)[C@H](CCN)NC1=O (I: cyclo([dDab][hSer]W[hSer][Tle]AS[dA]PVTY[Dab]E) / II: T[Dab][Dab][Dab][dL]L[Dab][Dab]T; linker I:14-II:N via X3; lactam II:3-II:C) | 2 µg/mL (≈ 0.749 µM) | 4 µg/mL (≈ 1.5 µM) |  |  | 2 µg/mL (≈ 0.749 µM) |  | 4 µg/mL (≈ 1.5 µM) | 2 µg/mL (≈ 0.749 µM) | 4 µg/mL (≈ 1.5 µM) | 1 µg/mL (≈ 0.375 µM) | 4 µg/mL (≈ 1.5 µM) |  | 2 µg/mL (≈ 0.749 µM) | 1 µg/mL (≈ 0.375 µM) | > 64 µg/mL |  |
